Source: PubChem BioAssay (Johns Hopkins Ion Channel Center)
A selection: hits, their analogues and other compounds. The true share with any hit is near 3.8%.
KCNK3 block = human KCNK3 channel inhibitors, primary screen, CHO cells, FluxOR thallium flux, B-score; Potassium channel subfamily K member 3 (Homo sapiens), O14649; AID 602410, 2012; 0.84% of 340,000 active; B-score at 10 µM; FluxOR fluorescence; stronger effect = lower value;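 active = B-score under library mean minus 4 SD, starting fluorescence ratio at most library mean plus 5 SD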;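 also: more negative B-score means stronger inhibition of thallium flux through KCNK3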
Kir21 block = inhibitors of mouse Kir2.1 inward-rectifier potassium channel; Inward rectifier potassium channel 2 (Mus musculus), P35561; HEK293-Kir2.1, FluxOR thallium flux fluorescence; stronger effect = lower value; B-score at 10 µM; 0.85% of 310,000 active; AID 1672, 2009;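 active = fluorescence ratio B-score at or below minus 3 SD of library scores, with starting-brightness B-score within 2 SD, cut at about -4.2 in these data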;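 also: channel flux triggered by added potassium and thallium sulfate stimulus; B-score of peak minus minimum fluorescence over baseline after thallium stimulus; more negative B-score means stronger Kir2.1 block with less thallium influx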
KCNQ1 act = potentiators or activators of KCNQ1 channel, primary screen, cell-based, thallium flux, high-throughput; CHO-K1 KCNQ1, thallium flux FluxOR fluorescence; stronger effect = higher value; B-score at 10 µM; 0.35% of 310,000 active;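 active = fluorescence ratio B-score, a plate-corrected score, at least three library SD, with initial intensity B-score within 5 SD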
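System: Stable KCNQ1 CHO-K1 line | Incubation: 90 min dye loading and 20 min compound exposure, both at room temperature | Measure: Ratio B score | Medium: Assay buffer for compound exposure, DMSO matched across wells | Compound dosing: Single-concentration screen | Probe or stimulus: K+/Tl+ depolarizing stimulus | Measured by: Kinetic FluxOR fluorescence, 10 s baseline plus 110 s post-stimulus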
KCNQ1 block = inhibitors of human KCNQ1 channel, primary screen, cell-based, thallium flux, high-throughput. Potassium voltage-gated channel subfamily KQT member 1 (Homo sapiens), P51787. CHO-K1 KCNQ1, FluxOR thallium flux fluorescence; stronger effect = higher value. B-score at 10 µM. 1.3% of 310,000 active;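 active = compounds whose thallium flux B-score, printed positive for inhibition, exceeds three library SD while starting fluorescence stays within three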;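 also: channel opened by potassium depolarization with thallium stimulus after 20 min compound exposure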
hERG protect = hERG rescue from dofetilide block, primary screen, cell-based, CHO-hERG, FluxOR thallium flux, dofetilide IC70. dofetilide IC70 present. activation (rescue from dofetilide block), less the hit threshold, % at 10 µM. 0.51% of 310,000 active. AID 1511, 2009;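 active = activation above the mean of controls blocked by dofetilide plus 5 SD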;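 also: thallium influx through hERG after potassium depolarization seen as dye fluorescence rise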
Target sequence (Q12809 whole entry, looked up): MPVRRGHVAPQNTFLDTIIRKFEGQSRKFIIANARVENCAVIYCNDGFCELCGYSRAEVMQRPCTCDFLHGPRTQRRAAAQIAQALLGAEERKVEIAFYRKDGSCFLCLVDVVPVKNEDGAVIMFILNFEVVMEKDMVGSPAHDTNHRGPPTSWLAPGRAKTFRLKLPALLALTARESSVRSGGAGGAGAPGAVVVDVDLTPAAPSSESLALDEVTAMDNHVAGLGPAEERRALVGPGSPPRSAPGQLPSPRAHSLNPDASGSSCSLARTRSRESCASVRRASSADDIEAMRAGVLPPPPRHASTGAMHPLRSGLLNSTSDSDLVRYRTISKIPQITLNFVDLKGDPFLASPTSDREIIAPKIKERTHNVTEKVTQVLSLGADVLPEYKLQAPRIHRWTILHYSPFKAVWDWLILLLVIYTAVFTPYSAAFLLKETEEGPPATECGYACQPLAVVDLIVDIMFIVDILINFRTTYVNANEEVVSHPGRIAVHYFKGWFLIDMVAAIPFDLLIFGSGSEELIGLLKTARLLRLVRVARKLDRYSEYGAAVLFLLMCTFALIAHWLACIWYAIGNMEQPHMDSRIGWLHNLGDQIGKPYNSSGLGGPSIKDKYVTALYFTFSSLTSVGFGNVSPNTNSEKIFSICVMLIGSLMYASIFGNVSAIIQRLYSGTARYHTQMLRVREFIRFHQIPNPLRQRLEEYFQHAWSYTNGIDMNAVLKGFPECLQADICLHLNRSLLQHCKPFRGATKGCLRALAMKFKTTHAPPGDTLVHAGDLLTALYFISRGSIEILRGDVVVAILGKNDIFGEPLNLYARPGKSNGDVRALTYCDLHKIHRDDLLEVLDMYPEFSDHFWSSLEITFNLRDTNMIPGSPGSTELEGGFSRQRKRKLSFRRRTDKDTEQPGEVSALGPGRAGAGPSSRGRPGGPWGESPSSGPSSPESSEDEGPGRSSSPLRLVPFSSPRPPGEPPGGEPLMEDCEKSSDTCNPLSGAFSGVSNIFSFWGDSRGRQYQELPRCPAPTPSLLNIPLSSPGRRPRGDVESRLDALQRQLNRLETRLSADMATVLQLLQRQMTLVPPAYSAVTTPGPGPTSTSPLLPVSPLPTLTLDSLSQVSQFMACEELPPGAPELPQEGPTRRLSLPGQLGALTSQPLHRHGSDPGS
KCNK9 inh = KCNK9 potassium channel inhibitors, primary screen, HEK293 cells, thallium flux | FluxOR thallium flux fluorescence; stronger effect = lower value | B-score at 10 µM | 1.2% of 310,000 active;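 active = ratio B-score over 3 SD below the library mean, with starting fluorescence within 5 SD of its mean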;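 also: negative B-score means less thallium flux so channel inhibition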
* marks the source's active call; other numbers are inactive results; i = inactive; x = not tested or not shown.

SMILES	KCNK3 block	Kir21 block	KCNQ1 act	KCNQ1 block	hERG protect	KCNK9 inh
CCCc1cc(=O)n2[nH]c(-c3ccc(OC)cc3)nc2n1	i	-1.3	i	i	-6	-7.8*
Cc1cc(C)c2nc(N3CCCC(C(=O)NCCCN4CCOCC4)C3)sc2c1 (stereo not drawn)	i	0.49	i	i	-10	i
Cc1cc(Cl)cc(C)c1OCCNCc1ccccc1	i	-11	i	i	-13	i
COc1ccccc1C(CC(=O)Nc1nccs1)c1ccco1 (stereo not drawn)	i	-0.52	i	i	-4	i
CCOC(=O)c1ccc(NC(=O)NCc2ccncc2)cc1	i	-0.66	i	i	-8	i
COC(=O)c1ccccc1NC(=O)c1ccc2c(c1)OCCCO2	i	0.68	i	i	-6	-6.8*
CSc1cccc(NC(=O)CN2C(=O)c3ccccc3S2(=O)=O)c1	i	0.94	21*	i	6.5*	i
O=C(CCCCC(=O)Nc1ccccc1Cl)Nc1ccccc1Cl	i	1.2	i	i	-7	i
CC1CCC(C(C)C)C2=C1C(C#N)(C#N)C(C#N)(C#N)C(c1ccccc1)N2 (stereo not drawn)	i	-1.9	i	7*	-18	i
O=C(C(c1ccccc1)C(O)(c1ccccc1)c1ccccc1)N1CCOCC1 (stereo not drawn)	i	x	x	x	x	x
Cc1cc(C)c(-c2csc(NC(=O)C3=NN(c4ccccc4)C(=O)CC3)n2)c(C)c1	i	-0.24	i	i	-10	i
COc1ccccc1OCCCCCCN1CCOCC1	i	2.5	i	i	-1	i
c1ccc(-c2nnc(CN3CCN(c4ccccc4)CC3)o2)cc1	i	0.34	i	i	-13	i
CCOc1ccc(N(C)c2ccc(/C=C3/SC(=S)NC3=O)cc2)cc1	i	-2.3	i	i	-4	i
Cc1ccc2nc3c(c(Nc4ccccc4)c2c1)CCC3	i	-4.4*	i	i	-11	i
O=C1C2C3C=CC(C3)C2C(=O)N1/N=C/c1ccc(-c2ccccc2[N+](=O)[O-])o1 (stereo not drawn)	i	0.01	i	i	-4	i
O=C(Nc1cccc([N+](=O)[O-])c1)c1ccc2c(c1)OCCO2	i	0.5	i	i	-6	i
O=C(Nc1cc(Sc2ccccn2)cc([N+](=O)[O-])c1)c1ccc(Cl)cc1	i	-0.72	i	i	-4	i
CCN(CC)C(=S)NC(=O)c1ccc(OC)c(Br)c1	i	-0.04	8*	i	3	i
CCC1Sc2ccc(S(=O)(=O)Nc3ccc(OC)cc3)cc2NC1=O (stereo not drawn)	i	-0.51	i	i	-6	i
Cc1cc(N2CCN(c3ccccc3)CC2)nc(-c2ccccc2)n1	i	-1.6	i	i	-2	-7.6*
Cc1ccc(CNCC(O)c2ccccc2)s1 (stereo not drawn)	i	-5.3*	i	i	-1	i
CC(=O)Oc1ccc(C#C/C=C2\c3ccccc3C(=O)N2c2ccccc2)cc1	i	x	x	x	x	x
CS(=O)(=O)c1cccc(-c2nnc(NC(=O)CCS(=O)(=O)c3ccccc3)o2)c1	i	0.99	i	i	-6	i
CC(=O)Oc1ccc(C2(C)CC(C)(C)NC(=S)N2C)c(OC(C)=O)c1 (stereo not drawn)	i	-1.1	i	i	-10	i
SMILES	KCNK3 block	Kir21 block	KCNQ1 act	KCNQ1 block	hERG protect	KCNK9 inh
C/C(=N\NC(=O)c1ccc(-c2ccccc2)cc1)C1C(=O)c2ccccc2C1=O	i	0.71	i	7*	-24	i
CCc1ccc2c(Cl)c(C(=O)N/N=C/c3c[nH]c4ccccc34)sc2c1	i	0.38	i	6*	-9	i
COc1cc(/C=C2/C(=O)ON=C2c2ccccc2)ccc1O	i	-4.8*	i	i	-21	i
O=C(COC(=O)C1(c2ccc(Cl)cc2)CCCC1)N1CCc2ccccc21	i	0	i	i	-12	i
Cc1c(/C=N/Nc2nc3ccccc3[nH]2)c2ccccc2n1C	i	-2.4	i	7*	-17	i
O=C(NCc1cccnc1)Nc1cccc(F)c1	i	0.84	i	i	-8	-7.8*
O=C(Nc1nc(-c2ccccc2)cs1)c1ccc(N2CCOCC2)c([N+](=O)[O-])c1	i	-1.5	i	7*	-10	i
Cc1ccc([N+](=O)[O-])cc1N=Nc1c(C)[nH]n(C(N)=S)c1=O	i	-0.31	i	i	-4	i
CC1CCC(C(C)C)C(OCC(O)CNC(C)c2ccccc2)C1 (stereo not drawn)	i	-2	i	i	-17	i
Cc1cc(Br)ccc1NC(=O)CNC(=O)Cn1ncc(Cl)c(Cl)c1=O	i	1.4	i	i	4.7*	i
COc1ccc(C2CC3(CC(C)(C)NC(SC)=N3)Oc3cc(O)cc(C)c32)cc1 (stereo not drawn)	i	-5.3*	i	i	-12	i
O=C(C1=C[C@@H](c2coc3ccccc3c2=O)C[C@@H](OCc2ccc(CO)cc2)O1)N1CCOCC1	i	1.4	i	i	-2	i
Cc1ccc(S(=O)(=O)N(C)C)cc1-n1c(SCC(=O)Nc2ccccc2)nc2ccccc2c1=O	i	-0.84	i	i	-12	-7.9*
CN(C(=S)Nc1ccc(SC(F)F)cc1)C(c1ccccc1)c1ccccc1	i	0.25	i	10*	-11	i
CN(C)CCNC(=O)COc1ccc(C23CC4CC(CC(C4)C2)C3)cc1	i	-6.5*	i	i	-24	i
CN1CCN(CCCNC(=O)CCc2nnc3n(Cc4ccccc4Cl)c(=O)c4ccccc4n23)CC1	i	0.3	i	i	-8	i
O=C1/C(=C/C=C/c2ccccc2)Oc2c1ccc(O)c2CN1CCN(CCO)CC1	i	-2.7	i	i	-19	i
COc1ccc(C(=O)NNC(=O)CCCCC(=O)NNC(=O)c2ccc(OC)cc2)cc1	i	0.2	i	i	-9	i
Cc1ccc(Nc2nc(Nc3ccc(C)cc3)nc(SC3=NCCS3)n2)cc1	i	-0.14	i	i	-8	i
O=C(Cc1nc(-c2cnccn2)no1)NNC(=O)Nc1ccccc1	i	-0.56	i	i	-9	i
Cc1sc(-c2ccccn2)nc1OC(=O)c1ccc(Cl)cc1	i	1.2	i	i	-8	i
